Data on 14 molecules can be found in ChEMBL document CHEMBL1944633, “A new generation of radiofluorinated pyrimidine-2,4,6-triones as MMP-targeted radiotracers for positron emission tomography” (J Med Chem, 2012).

SMILES strings stand for the structures.

Series [1] has as its target 72 kDa type IV collagenase (Homo sapiens, UniProt P08253). Briefly: Inhibition of MMP2 using (7-methoxycoumarin-4-yl)acetyl-Pro-Leu-Gly-Leu-(3-(2,4-dinitrophenyl)-L-2,3-diaminopropionyl)Ala-Arg-NH2 as substrate preincubated for 30 mins measured after 10 mins by fluorescence analysis. The essentials:
(§1)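 Activated enzyme at 2 nM preincubated with inhibitor (10 pM to 1 mM) for 30 min at 37 °C in 50 mM Tris-HCl pH 7.5, 0.2 M NaCl, 5 mM CaCl2, 20 μM ZnSO4, 0.05% Brij 35. Fluorogenic peptide substrate added (10 μL of 50 μM stock to 90 μL mix).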

The target in a further series is Collagenase 3 (Homo sapiens, UniProt P45452). Briefly: Inhibition of MMP13 using (7-methoxycoumarin-4-yl)acetyl-Pro-Leu-Gly-Leu-(3-(2,4-dinitrophenyl)-L-2,3-diaminopropionyl)Ala-Arg-NH2 as substrate preincubated for 30 mins measured after 10 mins by fluorescence analysis. The essentials: (§2)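 Activated enzyme at 2 nM preincubated with inhibitor (10 pM to 1 mM) for 30 min at 37 °C in 50 mM Tris-HCl pH 7.5, 0.2 M NaCl, 5 mM CaCl2, 20 μM ZnSO4, 0.05% Brij 35. Fluorogenic peptide substrate added (10 μL of 50 μM stock to 90 μL mix). Fluorescence read at ex 330/em 390 nm. Rates taken from initial 10 min; IC50 by nonlinear regression of rate versus concentration.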

The target of series [2] is Matrix metalloproteinase-9 (Homo sapiens, UniProt P14780). The experiment in a line: Inhibition of MMP9 using (7-methoxycoumarin-4-yl)acetyl-Pro-Leu-Gly-Leu-(3-(2,4-dinitrophenyl)-L-2,3-diaminopropionyl)Ala-Arg-NH2 as substrate preincubated for 30 mins measured after 10 mins by fluorescence analysis. The essentials: as §1
A further series concerns the target Neutrophil collagenase (Homo sapiens, UniProt P22894). Briefly: Inhibition of MMP8 using (7-methoxycoumarin-4-yl)acetyl-Pro-Leu-Gly-Leu-(3-(2,4-dinitrophenyl)-L-2,3-diaminopropionyl)Ala-Arg-NH2 as substrate preincubated for 30 mins measured after 10 mins by fluorescence analysis. The essentials: as §2
The nature of series [3]: Octanol-water partition coefficient, log D of the compound at pH 7.4 by gamma counter. In kind it is physicochemical. The essentials: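 About 20 kBq radioligand shaken 1 min at room temperature in equal volumes (0.5 mL) of PBS pH 7.4 and 1-octanol. Phases separated by centrifugation (3000 rpm, 2 min). Three 100 μL samples per layer gamma-counted. log D7.4 = log(cpm octanol/cpm PBS). Two independent experiments in triplicate, mean ± standard deviation.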

The next series deals with Brain. The experiment in a line: Drug uptake in BALB/c mouse brain at 5 to 8 MBq measured after 60 mins by CT scanning. Format: ADME, tissue-based. To be noted: in vivo, 1 h. The essentials: (§3)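 Balb/c mice (19–27 g) under isoflurane (1.5%/0.3 L/min) on a heating pad, tail-vein catheter. 5–8 MBq radiotracer in 100 μL with 150 μL saline flush, injected iv 30 s after scan start. Dynamic list-mode small-animal PET for 60 min, iterative resolution-recovery reconstruction. CT acquired afterwards (80 μm). CT-guided volumes of interest gave time–activity curves as %ID.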

In series [4] the test system is Liver. Briefly: Drug uptake in BALB/c mouse liver at 5 to 8 MBq measured after 60 mins by CT scanning. In kind it is ADME. To be noted: in vivo, 1 h. The essentials:
as §3

Series [5] can be described thus: Drug uptake in BALB/c mouse gallbladder at 5 to 8 MBq measured after 60 mins by CT scanning. As to conditions: in vivo, 1 h; call rule not given here. Format: ADME, Gall bladder. The essentials: as §3
The test system of the next series is Kidney. The experiment in a line: Drug uptake in BALB/c mouse kidney at 5 to 8 MBq measured after 60 mins by CT scanning. Format: ADME. To be noted: in vivo, 1 h. The essentials: as §3
Series [6] deals with Liver. The experiment in a line: Drug uptake in BALB/c mouse liver at 5 to 8 MBq measured after 90 to 120 mins post injection by CT scanning. In kind it is ADME. To be noted: in vivo.
The nature of series [7]: Drug uptake in BALB/c mouse urinary bladder at 5 to 8 MBq measured after 60 mins by CT scanning. In kind it is ADME, tissue-based. As to conditions: in vivo, 1 h. The essentials:
as §3

Series [8] is described as follows: Drug uptake in BALB/c mouse skeleton at 5 to 8 MBq measured after 60 mins by CT scanning. Format: ADME. To be noted: in vivo, 1 h. The essentials:
as §3

In another series the test system is Serum. Briefly: Stability of the compound in human serum at 5MBq measured up to 120 mins by HPLC analysis. In kind it is ADME, cell-free. To be noted: 2 h. The essentials: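 PBS-formulated radioligand (20 μL, 5 MBq) added to 200 μL human serum at 37 °C. 20 μL aliquots taken at 10, 20, 30, 60, 90 and 120 min and quenched in methanol/CH2Cl2 (1:1, 100 μL). Samples centrifuged 2 min; organic layer analysed by radio-HPLC (10–90% CH3CN/water, 0.1% TFA gradient).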

Series [9] relates to Liver. Briefly: Drug uptake in BALB/c mouse liver at 5 to 8 MBq measured after 10 to 15 mins post injection by CT scanning. In kind it is ADME. To be noted: in vivo.
Another series has as its system Heart. The experiment in a line: Drug uptake in BALB/c mouse heart at 5 to 8 MBq measured after 60 mins by CT scanning. Format: ADME, tissue-based. As to conditions: in vivo, 1 h. The essentials: as §3
Another series concerns Intestine. The experiment in a line: Drug uptake in BALB/c mouse intestine at 5 to 8 MBq measured after 60 mins by CT scanning. In kind it is ADME, tissue-based. As to conditions: in vivo, 1 h. The essentials: as §3
The test system of the next series is Lung. Briefly: Drug uptake in BALB/c mouse lung at 5 to 8 MBq measured after 60 mins by CT scanning. In kind it is ADME. As to conditions: in vivo, 1 h. The essentials:
as §3

Chain of 72 kDa type IV collagenase (P08253 whole entry): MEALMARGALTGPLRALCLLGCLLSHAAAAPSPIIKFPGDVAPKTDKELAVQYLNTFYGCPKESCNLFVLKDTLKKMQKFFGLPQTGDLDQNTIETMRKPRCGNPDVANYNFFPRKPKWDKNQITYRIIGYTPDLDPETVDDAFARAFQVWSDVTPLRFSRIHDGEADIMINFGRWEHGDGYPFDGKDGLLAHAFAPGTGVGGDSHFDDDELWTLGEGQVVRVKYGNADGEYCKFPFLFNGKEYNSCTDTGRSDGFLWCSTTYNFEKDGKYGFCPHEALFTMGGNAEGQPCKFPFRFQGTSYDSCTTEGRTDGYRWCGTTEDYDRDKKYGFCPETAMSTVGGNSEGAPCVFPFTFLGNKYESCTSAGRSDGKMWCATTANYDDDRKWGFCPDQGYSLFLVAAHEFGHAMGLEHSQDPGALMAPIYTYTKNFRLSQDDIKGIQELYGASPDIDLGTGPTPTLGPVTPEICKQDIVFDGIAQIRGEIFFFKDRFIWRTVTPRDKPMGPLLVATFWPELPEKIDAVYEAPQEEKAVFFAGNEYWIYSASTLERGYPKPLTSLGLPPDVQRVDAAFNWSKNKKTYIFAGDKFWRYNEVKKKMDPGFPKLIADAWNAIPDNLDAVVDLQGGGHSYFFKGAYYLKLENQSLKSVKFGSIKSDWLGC
Chain of Matrix metalloproteinase-9 (P14780 whole entry): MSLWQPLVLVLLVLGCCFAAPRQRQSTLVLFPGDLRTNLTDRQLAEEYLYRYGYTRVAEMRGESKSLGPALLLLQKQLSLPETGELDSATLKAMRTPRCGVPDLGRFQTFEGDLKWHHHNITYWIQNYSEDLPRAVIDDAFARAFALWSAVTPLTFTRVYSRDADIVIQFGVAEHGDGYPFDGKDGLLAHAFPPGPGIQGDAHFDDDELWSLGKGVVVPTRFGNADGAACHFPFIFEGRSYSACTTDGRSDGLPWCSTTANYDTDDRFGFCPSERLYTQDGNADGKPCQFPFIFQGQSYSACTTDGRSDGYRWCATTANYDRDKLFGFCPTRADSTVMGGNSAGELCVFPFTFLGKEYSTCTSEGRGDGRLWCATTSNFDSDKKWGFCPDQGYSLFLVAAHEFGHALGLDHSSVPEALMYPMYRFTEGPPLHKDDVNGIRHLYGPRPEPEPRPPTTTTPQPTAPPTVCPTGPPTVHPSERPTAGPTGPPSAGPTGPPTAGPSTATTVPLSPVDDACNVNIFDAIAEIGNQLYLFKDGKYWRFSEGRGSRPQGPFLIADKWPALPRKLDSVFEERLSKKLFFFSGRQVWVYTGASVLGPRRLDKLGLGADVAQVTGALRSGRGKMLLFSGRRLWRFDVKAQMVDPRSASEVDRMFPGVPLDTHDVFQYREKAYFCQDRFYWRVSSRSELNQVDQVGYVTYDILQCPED
Chain of Neutrophil collagenase (P22894 whole entry): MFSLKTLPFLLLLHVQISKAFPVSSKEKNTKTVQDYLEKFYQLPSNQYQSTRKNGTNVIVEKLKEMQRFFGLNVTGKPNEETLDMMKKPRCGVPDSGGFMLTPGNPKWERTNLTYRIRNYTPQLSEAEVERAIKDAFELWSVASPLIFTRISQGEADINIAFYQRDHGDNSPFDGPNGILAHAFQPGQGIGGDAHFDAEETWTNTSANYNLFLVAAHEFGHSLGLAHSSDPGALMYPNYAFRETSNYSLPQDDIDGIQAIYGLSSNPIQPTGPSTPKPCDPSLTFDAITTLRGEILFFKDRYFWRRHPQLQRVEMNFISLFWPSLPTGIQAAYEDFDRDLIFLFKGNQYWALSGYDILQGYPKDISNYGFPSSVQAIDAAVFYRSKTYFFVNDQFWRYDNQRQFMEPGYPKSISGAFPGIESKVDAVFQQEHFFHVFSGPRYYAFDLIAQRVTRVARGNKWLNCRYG

In the case of `O=C1NC(=O)C(c2ccc(Oc3ccccc3)cc2)(N2CCN(CCOCCOCCOCCn3cc(CCCCOc4cccnc4F)nn3)CC2)C(=O)N1`, the concentration for half-maximal inhibition (IC50) (in general, the point on the concentration scale where inhibition reaches its midpoint) turned out to be 52 nM in [1], 40 nM on Collagenase 3, 60 nM in [2] and 116 nM against Neutrophil collagenase.
Turning to `O=C1NC(=O)C(c2ccc(Oc3ccccc3)cc2)(N2CCN(CCOCCOCCOCCOCc3cn(CCOCCOCCOCCOc4cccnc4F)nn3)CC2)C(=O)N1`, the IC50 in series [1] was determined as 202 nM; on Collagenase 3, 605 nM; in series [2], 56 nM; at Neutrophil collagenase it was 107 nM.
For `O=C1NC(=O)C(c2ccc(Oc3ccccc3)cc2)(N2CCN(CCOCCOCCOCCOCCOCCOCCOCCOCc3cn(CCF)nn3)CC2)C(=O)N1`, in that order: 44 nM, 94 nM, 74 nM and 150 nM.
In the case of `O=C1NC(=O)C(c2ccc(Oc3ccccc3)cc2)(N2CCN(CCOCCOCCOCCOCc3cn(CC[18F])nn3)CC2)C(=O)N1`, the logD (as a rule, the decadic logarithm of the distribution of all forms, ionised or not, between an organic phase and buffer at a given pH) in [3] came to 0.78. Also, the Drug uptake result with Brain is on record as “Not Active”; with Liver [4], “Active”; in [5], “Active”; in the series on Kidney, “Active”; in the series on Liver [6], “Active”; in series [7], “Active”. For the same molecule, the Drug uptake result in series [8] is “Active”; in the series on Liver [9], “Active”; with Heart it was “Not Active”; with Intestine, “Active”; with Lung, “Not Active”. Further, the Stability result with Serum is listed as “Stable”.
For `O=C1NC(=O)C(c2ccc(-c3ccccc3)cc2)(N2CCN(c3ccc([N+](=O)[O-])cc3)CC2)C(=O)N1`, in series [3], the logD turned out to be 2.15. Besides, the 50% inhibitory concentration (IC50) in series [1] was 23 nM; in series [2] it was 7 nM.
As to `O=C1NC(=O)C(c2ccc(Oc3ccccc3)cc2)(N2CCN(CCOCCOCCOCCNC(=O)c3ccc(F)cc3)CC2)C(=O)N1`, the IC50 in [1] turned out to be 5 nM; on Collagenase 3 it was 16 nM; in series [2] it was 4 nM; against Neutrophil collagenase, 15 nM.
For `O=C1NC(=O)C(NCc2cn(CCOCCOCCOCCF)nn2)(c2ccc(Oc3ccccc3)cc2)C(=O)N1`, in that order: 64 nM, 87 nM, 41 nM and 48 nM.
The corresponding values for `O=C1NC(=O)C(c2ccc(Oc3ccccc3)cc2)(N2CCN(CCOCCOCCOCCn3cc(COC(=O)c4ccc(F)cc4)nn3)CC2)C(=O)N1` are 22 nM, 7 nM, 23 nM and 27 nM.
The corresponding values for `O=C1NC(=O)C(NCc2cn(CCOCCOCCOCCOc3cccnc3F)nn2)(c2ccc(Oc3ccccc3)cc2)C(=O)N1` are 29 nM, 9 nM, 10 nM and 49 nM.
Consider `CN(Cc1cn(CCOCCOCCOCCN2CCN(C3(c4ccc(Oc5ccccc5)cc4)C(=O)NC(=O)NC3=O)CC2)nn1)S(=O)(=O)c1ccc(F)cc1`, for which the concentration for half-maximal inhibition (IC50) amounted to 12 nM in series [1], 21 nM on Collagenase 3, 7 nM in series [2] and 15 nM against Neutrophil collagenase.
In the case of `O=C1NC(=O)C(c2ccc(Oc3ccccc3)cc2)(N2CCN(c3cccc(F)n3)CC2)C(=O)N1`, the IC50 in series [1] was 203 nM; on Collagenase 3 it was 48 nM; in [2] it was 9 nM; against Neutrophil collagenase, 129 nM.
The corresponding values for `O=C1NC(=O)C(c2ccc(Oc3ccccc3)cc2)(N2CCN(CCOCCOCCOCCn3cc(CNS(=O)(=O)c4ccc(F)cc4)nn3)CC2)C(=O)N1` are 13 nM, 23 nM, 20 nM and 19 nM.
`O=C1NC(=O)C(c2ccc(Oc3ccccc3)cc2)(N2CCN(CC[18F])CC2)C(=O)N1` yielded a logD in series [3] of 2.15. For the same molecule, the IC50 against Collagenase 3 is 645 nM; on Neutrophil collagenase, 138 nM.
Turning to `O=C1NC(=O)C(c2ccc(Oc3ccccc3)cc2)(N2CCN(CCOCCOCCOCCOCc3cn(CCF)nn3)CC2)C(=O)N1`, the concentration for half-maximal inhibition (IC50) in series [1] is 58 nM; at Collagenase 3, 51 nM; in series [2] it was 27 nM; on Neutrophil collagenase, 58 nM.
